Reference: ChEMBL document CHEMBL4024789, “Neutral Porphyrin Derivative Exerts Anticancer Activity by Targeting Cellular Topoisomerase I (Top1) and Promotes Apoptotic Cell Death without Stabilizing Top1-DNA Cleavage Complexes” (J Med Chem, 2018)
The source made the active and inactive calls. The rule behind the calls is not given here.

Experiments:
[1] = biological target: T1, DNA topoisomerase 1 (Homo sapiens) (UniProt P11387); assay: Inhibition of recombinant human topoisomerase-1 expressed in baculovirus infected sf9 cells at 1 uM using supercoiled pBS SK(+) DNA as substrate after 15 mins by ethidium bromide staining based agarose gel electrophoresis method relative to control
T1 sequence (whole entry): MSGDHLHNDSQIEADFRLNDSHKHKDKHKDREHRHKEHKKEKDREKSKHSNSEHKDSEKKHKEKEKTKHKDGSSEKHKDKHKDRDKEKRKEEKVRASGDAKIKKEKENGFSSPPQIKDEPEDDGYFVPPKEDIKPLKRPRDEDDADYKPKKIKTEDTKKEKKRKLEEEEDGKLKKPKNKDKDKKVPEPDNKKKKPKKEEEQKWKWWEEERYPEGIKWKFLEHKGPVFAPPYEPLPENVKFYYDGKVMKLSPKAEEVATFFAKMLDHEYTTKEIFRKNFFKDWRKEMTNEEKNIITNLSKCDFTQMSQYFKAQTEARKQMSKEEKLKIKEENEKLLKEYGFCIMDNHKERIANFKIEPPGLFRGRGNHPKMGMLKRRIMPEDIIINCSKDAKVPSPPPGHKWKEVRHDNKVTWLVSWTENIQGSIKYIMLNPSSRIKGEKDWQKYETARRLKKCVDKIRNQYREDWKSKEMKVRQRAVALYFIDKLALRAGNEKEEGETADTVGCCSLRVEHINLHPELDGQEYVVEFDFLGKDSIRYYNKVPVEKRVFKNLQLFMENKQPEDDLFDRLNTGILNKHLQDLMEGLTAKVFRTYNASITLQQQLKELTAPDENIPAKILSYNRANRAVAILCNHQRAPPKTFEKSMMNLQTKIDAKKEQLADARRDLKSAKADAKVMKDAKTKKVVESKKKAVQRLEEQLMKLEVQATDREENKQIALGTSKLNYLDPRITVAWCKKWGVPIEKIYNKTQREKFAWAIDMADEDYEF
In short: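 Relaxation assay: 90 fmol supercoiled pBS (SK+) DNA with 30 fmol recombinant Top1 (Sf-9/baculovirus). Compound either preincubated with Top1 for 5 min before DNA addition, or added simultaneously with DNA; then 37 °C for 15 min. Vehicle 2% DMSO. Read on 1% agarose gel. EC50 from mean ± SD of three experiments.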

[2] = biological target: T1, DNA topoisomerase 1 (Homo sapiens); assay: Inhibition of topoisomerase-1 in human MCF7 whole cell extracts at 0.25 to 5 uM using supercoiled pBS SK(+) DNA as substrate after 15 mins by ethidium bromide staining based agarose gel electrophoresis method
In short: (§1)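 Ex vivo relaxation assay with MCF7 whole-cell lysate as the Top1 source and supercoiled pBS (SK+) DNA. Compound either preincubated with lysate for 5 min before DNA, or added simultaneously; then 37 °C for 15 min. CPT control at 5 μM. Read on agarose gel; mean ± SD, n=3.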

[3] = biological target: T1, DNA topoisomerase 1 (Homo sapiens); assay: Inhibition of topoisomerase-1 in human MCF7 whole cell extracts at 0.25 to 5 uM using supercoiled pBS SK(+) DNA as substrate preincubated for 5 mins followed by substrate addition measured after 15 mins by ethidium bromide staining based agarose gel electrophoresis method; in short: as §1
[4] = biological target: T1, DNA topoisomerase 1 (Homo sapiens); assay: Ratio of compound effect for inhibition of recombinant human topoisomerase-1 expressed in baculovirus infected sf9 cells preincubated for 5 mins followed by substrate addition to compound effect for recombinant human topoisomerase-1 expressed in baculovirus infected sf9 cells simultaneously incubated with substrate
In short: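 Recombinant human Top1 purified from baculovirus-infected Sf-9 cells; 30 fmol enzyme with 90 fmol supercoiled pBS (SK+) DNA (3:1 molar ratio) in relaxation buffer. Compound either preincubated with enzyme 5 min before DNA, or added simultaneously; then 37 °C, 15 min. Relaxation on 1% agarose; % inhibition quantified, EC50 from three experiments (mean ± SD).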

[5] = biological target: T1, DNA topoisomerase 1 (Homo sapiens); assay: Inhibition of recombinant human topoisomerase-1 expressed in baculovirus infected sf9 cells assessed as reduction in cleavage complex formation with supercoiled pBS SK(+) DNA at 10 to 50 uM after 30 mins by ethidium bromide staining based agarose gel electrophoresis method
In short: (§2)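 Plasmid cleavage assay: 50 fmol supercoiled pBS (SK+) with 100 fmol recombinant Top1 plus compound or CPT, or Top1 with CPT before compound addition, at 37 °C for 30 min. Nicked (form II) and supercoiled (form I) DNA resolved by gel.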

[6] = biological target: T1, DNA topoisomerase 1 (Homo sapiens); assay: Inhibition of CPT-induced recombinant human topoisomerase1-supercoiled pBS SK(+) DNA cleavage complex after 30 mins using topoisomerase1 expressed in baculovirus infected sf9 cells by ethidium bromide staining based agarose gel electrophoresis method; in short: as §2
DNA topoisomerase 1 = biological target: T2, DNA topoisomerase 1 (Homo sapiens, UniProt P11387); assay: Binding affinity to recombinant human topoisomerase-1 expressed in baculovirus infected sf9 cells by spectrofluorimetric method
T2 sequence (P11387 whole entry): T1 sequence (whole entry)
In short: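 Purified Top1 (200 nM) incubated with compound at 0–11 μM, 25 °C, 10 min. Tryptophan emission read at 350 nm (ex 295 nm). Fraction bound B = (F0 – F)/Fmax, with Fmax taken from a double-reciprocal 1/(F0 – F) vs 1/[X] plot; KD derived from this. Mean ± SD, n=3.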

[7] = biological target: T1, DNA topoisomerase 1 (Homo sapiens); assay: Inhibition of […]-induced topoisomerase-1- genomic DNA cleavage complex in human MCF7 cells at 20 uM after 6 hrs by ICE assay; type: cell-based
In short: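 ICE bioassay in MCF7 cells. Treatment was CPT (10 μM) or compound (20 μM) for 12 h, or CPT for 6 h then compound for a further 6 h. Genomic DNA (0.5–4 μg) probed with anti-Top1 antibody. Quantified with n = 3, ± SEM, t test.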

MCF7 [8] = assay: Induction of ROS accumulation in human MCF7 cells at 10 uM up to 24 hrs by CM-H2DCFDA dye based spectrofluorometric method relative to control; type: functional
In short: (§3)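 MCF7 cells treated with 10 μM for the indicated times, with 0.2% DMSO as vehicle control, or pretreated with NAC (10 mM) for 30 min. ROS read as DCF fluorescence from CM-H2DCFDA. Mean ± SD of three independent experiments.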

MCF7 [9] = assay: Induction of ROS accumulation in human MCF7 cells at 10 uM up to 24 hrs in presence of ROS inhibitor NAC by CM-H2DCFDA dye based spectrofluorometric method; type: functional, cell-based; in short: as §3
HeLa = assay: Cytotoxicity against human HeLa cells assessed as reduction in cell viability by MTT assay; type: functional, cell-based
In short: (§4)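 Survival of each cell line measured across a range of compound concentrations. Percent inhibition of viability at each concentration calculated against untreated control and IC50 estimated. MEFs were TDP1+/+ and TDP1–/– primary cells. Mean ± SD of at least three experiments in duplicate.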

HCT-116 = assay: Cytotoxicity against human HCT116 cells assessed as reduction in cell viability by MTT assay; type: functional, cell-based; in short: as §4
MCF7 [10] = assay: Cytotoxicity against human MCF7 cells transfected with Top1 SiRNA assessed as reduction in cell viability by MTT assay; type: functional, cell-based
In short: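 MCF7 cells transfected with Top1 or control siRNA for 72 h; knockdown confirmed by Western blot with actin as loading control. Percent survival then plotted against compound concentration.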

MCF7 [11] = assay: Cytotoxicity against human MCF7 cells assessed as reduction in cell viability up to 10 uM in presence of CPT by MTT assay; type: functional, cell-based
In short: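 MCF7 cells pretreated with CPT (5 μM) for 12 h, then compound added at a range of concentrations. Viability inhibition calculated relative to control and IC50 estimated. Mean ± SD, at least three experiments in duplicate.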

inhibition [1]: 35 to 40%
inhibition [2]: Active
inhibition [3]: Active
Ratio [4]: 2 to 3
inhibition [5]: Active
inhibition [6]: Dose-dependent effect
Kd (DNA topoisomerase 1): 0.381 µM
inhibition [7]: Active
SMILES: CN(C)c1ccc(-c2c3nc(c(-c4ccc(N(C)C)cc4)c4ccc([nH]4)c(-c4ccc(C(=O)O)cc4)c4nc(c(-c5ccc(C(=O)O)cc5)c5ccc2[nH]5)C=C4)C=C3)cc1
fold change (FC) (MCF7 [8]): 3 - 5
Activity (MCF7 [9]): inactive
IC50 (HeLa): 4.13 µM
IC50 (HCT-116): 4.39 µM
IC50 (MCF7 [10]): 8.15 µM
Activity (MCF7 [11]): inactive
